The EternaBench riboswitch data

Tests used:
MS2 coat protein [1] = assay: apparent Kd, MS2 coat protein; higher = weaker binding; RNA-MaP array
Outline: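 Binding of fluorescently labeled MS2 coat protein, at 1.5 nM to 3 μM and room temperature, was measured with or without input ligand on designed RNAs transcribed on an Illumina sequencing chip from sequenced DNA templates. Apparent Kd was defined as the median of per-cluster binding-curve fits. No design measured on fewer than 10 clusters was kept.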

MS2 coat protein [2] = assay: apparent Kd, MS2 coat protein; higher = weaker binding; RNA-MaP array; FMN 200 µM where present
Outline: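 Designs were transcribed by stalled E. coli RNA polymerase on Illumina sequencing-chip clusters. They were titrated with SNAP-549-labelled MS2 coat protein from 0.7 or 1.5 nM, doubling to 3 µM, without and then with constant ligand. Buffer: 100 mM Tris-HCl pH 7.5, 80 mM KCl, 4 mM MgCl2, BSA, DTT, yeast tRNA, Tween-20. Green signal was normalised to red-channel RNA signal and control-cluster median Fmax. Apparent Kd is the median of filtered per-cluster binding-curve fits.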

[3] = designed as: ON switch for flavin mononucleotide, no ligand
[4] = ligand present: flavin mononucleotide, designed as: ON switch for flavin mononucleotide
[5] = designed as: OFF switch for flavin mononucleotide, no ligand
[6] = ligand present: flavin mononucleotide, designed as: OFF switch for flavin mononucleotide

CUAACCACAAUAGGAUAUCGGGCUCGUUUCAUUGCUGCAAAACAUGAGGAUCACCCAUGUCCGUCCGAGAAGGAUUGUAAGAAU
apparent Kd (MS2 coat protein [1]; [3]): 92.1 nM | apparent Kd (MS2 coat protein [1]; [4]): 14.8 nM

GACGAAUCGGCAGGAUAUCUAGAUGAGCCAGAAUGUAAUUGAGUUGACAUGAGGAUCACCCAUGUAGAGAAGGGCCCAUCCAUU
apparent Kd (MS2 coat protein [1]; [5]): 12.1 nM | apparent Kd (MS2 coat protein [1]; [6]): 20.7 nM

CAAAUAUAGUCAGGAUAUGUUCGAAAGGGUGCACAUGAGGAUCACCCAUGUCAUAAGACACUAGCACAGAAGGGACCCGAGAGA
apparent Kd (MS2 coat protein [1]; [5]): 149 nM | apparent Kd (MS2 coat protein [1]; [6]): 141 nM

CGCUACAUGAGGAUCACCCAUGUUACUCCGCGAGGACCGGUACGGCCGCCACUCGGCAGUUUGCGCCGCCGGAGGCACUCUUCAG
apparent Kd (MS2 coat protein [1]; designed as: ON switch for tryptophan, no ligand): 27 nM | apparent Kd (MS2 coat protein [1]; ligand present: tryptophan, designed as: ON switch for tryptophan): 33.1 nM

ACAAGGCUUACAGGAUAUGUGCGUCAUACAAAACAUGAGGAUCACCCAUGUGCCCCAGCGUCUUCACAGAAGGGUACAAGCGUU
apparent Kd (MS2 coat protein [1]; [3]): 26.6 nM | apparent Kd (MS2 coat protein [1]; [4]): 12.4 nM

CCAAGAGUACUAGGAUAUUCCGGCCACGCACAUGAGGAUCACCCAUGUGAGACUCUCAGACGGUCGAAGAAGGAGUUGCAGGCU
apparent Kd (MS2 coat protein [1]; [5]): 34.8 nM | apparent Kd (MS2 coat protein [1]; [6]): 30.9 nM

ACUCGAUUACACAACCCGACAUGAGGAUCACCCAUGUAUCCGAGAAGGGCUAAUAUAUUCAGGAAGCAGGAUAUCGAAUCAAUA
apparent Kd (MS2 coat protein [1]; [3]): 87.5 nM | apparent Kd (MS2 coat protein [1]; [4]): 50.5 nM

AUCACAUGAGGAUCACCCAUGUUAGGUAGAUGCAGUAAAGUCUAGGAUAUAAGCUUGUGAAGUAGUUAGAAGGAGACACAUGAG
apparent Kd (MS2 coat protein [1]; [5]): 22.9 nM | apparent Kd (MS2 coat protein [1]; [6]): 18.3 nM

CUCUAUCAGCAAGGAUAUGGGAGGUGUCGAGUUCCAGAAGGUGCACAUGAGACAUGAGGAUCACCCAUGUUGUGUAGUCCUCGA
apparent Kd (MS2 coat protein [1]; [5]): 10.8 nM | apparent Kd (MS2 coat protein [1]; [6]): 26.5 nM

GGAAUGUAAGGAUAUACCCGUAAGGUAGGGAUCGCAUCGGCGUAGAAGGUACAUGAGGAUCACCCAUGUUCAGC
apparent Kd (MS2 coat protein [1]; [5]): 7.78 nM | apparent Kd (MS2 coat protein [1]; [6]): 7.97 nM

AGACCCAGAGGAUAUAACACAUGUAACAUGAGGAUCACCCAUGUGUCUAGUAGACACUUGUUAGAAGGCAGGCAUG
apparent Kd (MS2 coat protein [1]; [5]): 83.2 nM | apparent Kd (MS2 coat protein [1]; [6]): 54.5 nM

UACUUCACGAUACAGGAUAUACGUAAGUUCACAUGAGGAUCACCCAUGUUAGCACACCAACUCAUGUAGAAGGGUAUCCCUAUAUA
apparent Kd (MS2 coat protein [1]; [3]): 30.4 nM | apparent Kd (MS2 coat protein [1]; [4]): 13.1 nM

GCUCGUUGCAUGGAUACCAGUUGAUAGGCCGCCUCCGGAUACAUGAGGAUCACCCAUGUCAACCCUUGGCAGCCACCCAAUAGGG
apparent Kd (MS2 coat protein [1]; designed as: OFF switch for theophylline, no ligand): 9.36 nM | apparent Kd (MS2 coat protein [1]; ligand present: theophylline, designed as: OFF switch for theophylline): 18.1 nM

GAUAAGGAAGGAUAUACAAAGGAACAAAUACACAUUCUAAAACAUGAGGAUCACCCAUGUAGAAGGACCAACAA
apparent Kd (MS2 coat protein [1]; [5]): 6.97 nM | apparent Kd (MS2 coat protein [1]; [6]): 6.83 nM

ACACAUGAGGAUCACCCAUGUCGUGAGAGCUCAGUCGUGCGUUAGGAUAUCAUUCUGUUAGUGUUUGAGAAGGAACGGGUAACC
apparent Kd (MS2 coat protein [1]; [5]): 50.1 nM | apparent Kd (MS2 coat protein [1]; [6]): 43.3 nM

UCGUCGCUUCAGAAGGACAGACAAUCGUGCACUGUAGGAUAUGAGACGCGACAUGAGGAUCACCCAUGUGAACGGUUCGUAUAA
apparent Kd (MS2 coat protein [1]; [5]): 25.1 nM | apparent Kd (MS2 coat protein [1]; [6]): 53 nM

CACAACGGUAGUUAGGAUAUCCAUAUGCGUACAUGAGGAUCACCCAUGUAAUUACAGAAAUGAUAGGAGAAGGAACGCAUCCGAAA
apparent Kd (MS2 coat protein [1]; [3]): 33.3 nM | apparent Kd (MS2 coat protein [1]; [4]): 21 nM

UAGGUACAUGAGGAUCACCCAUGUCCUAUUACUACAGGAUAUAGCGUGCCUAGAUGGGUGCUAGAAGGGUAGAUCU
apparent Kd (MS2 coat protein [1]; [3]): 20.7 nM | apparent Kd (MS2 coat protein [1]; [4]): 9.13 nM

CCUGUAGACCCGACAUGAGGAUCACCCAUGUGUAGUUAUGGUAGAAGGUCGUACUGAACACACUCGAAGGAUAUACCCUUAUAC
apparent Kd (MS2 coat protein [1]; [3]): 13.9 nM | apparent Kd (MS2 coat protein [1]; [4]): 13.3 nM

CAACAUGAGGAUCACCCAUGUGGAGGUCCCGUUACCGGCGGAUAGGAUAUGGAACGCAGCGAAAACCAGAAGGAUCUAUAGGAC
apparent Kd (MS2 coat protein [1]; [6]): 112 nM

UGUAUAGCCACUCAGGAUAUAGUUCAUCACACAUGAGGAUCACCCAUGUUACCAAUAUCAUCUGACUAGAAGGGAGAGACUUGCGU
apparent Kd (MS2 coat protein [1]; [3]): 13.4 nM | apparent Kd (MS2 coat protein [1]; [4]): 9.17 nM

UGGAACAGUGUAAGGAUAUGGUACAAAAUAAACUCCCAGAAGGUACAUGAGGAUCACCCAUGUUAAUAAGACAA
apparent Kd (MS2 coat protein [1]; [5]): 13.7 nM | apparent Kd (MS2 coat protein [1]; [6]): 13.6 nM

CACGCCAGAUCUCAGGAUAUCCCACAUCAAACAUGAGGAUCACCCAUGUGACAUAUAUAGAACAUGGAGAAGGGAGCACAUGCGGC
apparent Kd (MS2 coat protein [1]; [3]): 209 nM | apparent Kd (MS2 coat protein [1]; [4]): 113 nM

AGGCGGGUAGGAUAUACCUUGUUCCUAGUAUCCAGUCGAGGACAUGAGGAUCACCCAUGUAGAAGGACCCAUUC
apparent Kd (MS2 coat protein [1]; [5]): 30.9 nM | apparent Kd (MS2 coat protein [1]; [6]): 36.5 nM

GCGGGUUACCCAGAAUGAGAAACAUGAGGAUCACCCAUGUAGAAGGAUAUAGAGUCUUGGUCUGCCUAGAAGGUCUAUAAUUGA
apparent Kd (MS2 coat protein [1]; [5]): 20.5 nM | apparent Kd (MS2 coat protein [1]; [6]): 19.9 nM

GAUCGCAUCGUGAGGAUAUGAAAUGCCACUCAAAUACAGAAGGCACAUGAGGAUCACCCAUGUCUAGACAAGAG
apparent Kd (MS2 coat protein [1]; [5]): 25.9 nM | apparent Kd (MS2 coat protein [1]; [6]): 64.9 nM

GGUCCGACAACAGGAUAUGUCAUACGCUAAUGAACAGAAGGGUUACAUGAGGAUCACCCAUGUGCUUACACAUGCUCCGGAGCA
apparent Kd (MS2 coat protein [1]; [3]): 10.8 nM | apparent Kd (MS2 coat protein [1]; [4]): 17.1 nM

CAUUAAACAGCAGGAUAUACUAGUGUGAUACUGGUAGAAGGGCUCCUCACCCACAUGAGGAUCACCCAUGUGACAUCUACCUUA
apparent Kd (MS2 coat protein [1]; [3]): 314 nM | apparent Kd (MS2 coat protein [1]; [4]): 146 nM

UAAAUUCGAGGAUAUACGAGCCUCUUGAGCUGCCACGAAGCACAUGAGGAUCACCCAUGUAGAAGGCGACGGAU
apparent Kd (MS2 coat protein [1]; [5]): 12.2 nM | apparent Kd (MS2 coat protein [1]; [6]): 19.9 nM

GCAUACAGCAAGAAGGUGGCAUCGACUAUGGCCCAAGGAUAUUGCGGUACUACAUGAGGAUCACCCAUGUGUUCAUGAUUAUAG
apparent Kd (MS2 coat protein [1]; [3]): 35.5 nM | apparent Kd (MS2 coat protein [1]; [4]): 30.2 nM

GACGUGUGAGGAUAUGCCGUGCCGGUCCGGAAGGUUCGGGUGCAGAAGGCACAUGAGGAUCACCCAUGUGUAAG
apparent Kd (MS2 coat protein [2]; [5]): 23.4 nM | apparent Kd (MS2 coat protein [2]; [6]): 32.5 nM

UGUCGGAGCAGAGGAUAUUACAUGAGGAUCACCCAUGUAUGAACCAAUAGCUGGAAACAGCAACGUAAGAAGGCUGCUCCGACA
apparent Kd (MS2 coat protein [2]; [5]): 6.75 nM | apparent Kd (MS2 coat protein [2]; [6]): 47.2 nM

CCGGAAACGGGUAGCUCACAUGAGGAUCACCCAUGUGAAACACAGGAUAUGGAUCCUAAUUGGAUCCAGAAGGGUGUGAGCUAC
apparent Kd (MS2 coat protein [2]; [3]): 58 nM | apparent Kd (MS2 coat protein [2]; [4]): 20.3 nM

GUAUGAGCGAUAGGAUAUACUGAGAUUGAAUGGGUAGAAGGAUCACUUGUGAGGAAGACAUGAGGAUCACCCAUGUCACGGGCC
apparent Kd (MS2 coat protein [2]; [3]): 92.8 nM | apparent Kd (MS2 coat protein [2]; [4]): 119 nM

GGAUCGAUGUAGAAGGCUGUCUUAAAAUAGGACAGAGGAUAUACAUGAGGAUCACCCAUGUACUCCUUUAAAAUGAUCCAAAUA
apparent Kd (MS2 coat protein [2]; [5]): 5.81 nM | apparent Kd (MS2 coat protein [2]; [6]): 9.65 nM

AUACCACGAGGAUAUCGUCUAUUUCACAUGAGGAUCACCCAUGUUAUCUUUGUUUUGUUUCGAGAAGGCGUGUUUU
apparent Kd (MS2 coat protein [2]; [5]): 30.9 nM | apparent Kd (MS2 coat protein [2]; [6]): 20.9 nM

GACCUGACAUAAUAAUGUAGAAAUACAUGAGGAUCACCCAUGUAGGAUAUGCAGUGGAAUACACUGCAGAAGGACAUAGUCAGG
apparent Kd (MS2 coat protein [2]; [5]): 15.9 nM | apparent Kd (MS2 coat protein [2]; [6]): 22.9 nM

ACAUGAGGAUCACCCAUGUACAGGGUUUAGUUUCAUUGUUUGAAGGAUAUACUUAGUUAGUUGUUGUAGAAGGUCAUAUUUUAU
apparent Kd (MS2 coat protein [2]; [5]): 203 nM | apparent Kd (MS2 coat protein [2]; [6]): 265 nM

UAUUAGUUAGGAUAUACAUGAGGAUCACCCAUGUCACGGGUCCACUUGUCCUAUGCGUGUAGAAGGAGCGACCC
apparent Kd (MS2 coat protein [2]; [5]): 19.5 nM | apparent Kd (MS2 coat protein [2]; [6]): 20.8 nM

UUUUUACGAGGAUAUCGUUUUUUUCACAUGAGGAUCACCCAUGUUGUUUAUGUUUCGUUUCGAGAAGGCGUUUGUU
apparent Kd (MS2 coat protein [2]; [5]): 28.2 nM | apparent Kd (MS2 coat protein [2]; [6]): 22.1 nM

UGAUAGGACAGAGGAUAUACGGAUAGGAUCUACUAUCCUCCUUAAAUAACAUGAGGAUCACCCAUGUAGAAGGCUGUCCUAUCU
apparent Kd (MS2 coat protein [2]; [5]): 17.2 nM | apparent Kd (MS2 coat protein [2]; [6]): 39 nM
